Assay results published in ChEMBL document CHEMBL1138477, “8-(4-Methoxyphenyl)pyrazolo[1,5-a]-1,3,5-triazines: selective and centrally active corticotropin-releasing factor receptor-1 (CRF1) antagonists” (J Med Chem, 2009).
Activity calls are given as the source filed them. No cut-off for these calls is given here.

Columns and labels:
[1] = target: T1, Corticotropin-releasing factor-binding protein (Homo sapiens, UniProt P24387); assay: Binding affinity to human recombinant CRF binding protein
T1 sequence (P24387 whole entry): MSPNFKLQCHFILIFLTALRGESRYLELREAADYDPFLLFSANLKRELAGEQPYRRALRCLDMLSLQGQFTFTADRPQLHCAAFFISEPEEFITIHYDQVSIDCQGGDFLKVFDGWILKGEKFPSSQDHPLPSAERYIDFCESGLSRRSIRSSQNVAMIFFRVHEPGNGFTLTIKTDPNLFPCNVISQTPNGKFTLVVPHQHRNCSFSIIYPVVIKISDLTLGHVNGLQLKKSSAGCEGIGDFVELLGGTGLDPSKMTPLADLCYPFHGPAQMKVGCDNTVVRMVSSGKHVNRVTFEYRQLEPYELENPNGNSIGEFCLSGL

[2] = target: T2, Alpha-2C adrenergic receptor (Homo sapiens, UniProt P18825); assay: Binding affinity to adrenergic alpha2c receptor
T2 sequence (P18825 whole entry): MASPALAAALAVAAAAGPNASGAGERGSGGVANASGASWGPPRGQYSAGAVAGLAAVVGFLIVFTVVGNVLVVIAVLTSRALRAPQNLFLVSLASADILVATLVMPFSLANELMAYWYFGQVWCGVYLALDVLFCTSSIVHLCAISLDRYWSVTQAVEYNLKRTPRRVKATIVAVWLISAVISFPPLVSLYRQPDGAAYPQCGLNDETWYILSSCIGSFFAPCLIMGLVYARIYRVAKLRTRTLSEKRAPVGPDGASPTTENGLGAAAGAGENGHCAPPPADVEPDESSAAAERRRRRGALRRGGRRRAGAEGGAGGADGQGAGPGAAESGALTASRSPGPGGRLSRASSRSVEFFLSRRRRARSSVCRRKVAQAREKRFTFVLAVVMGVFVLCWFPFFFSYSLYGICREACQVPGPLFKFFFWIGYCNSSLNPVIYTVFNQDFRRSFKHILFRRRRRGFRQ

[3] = target: T3, Corticotropin-releasing factor receptor 2 (Homo sapiens) (UniProt Q13324); assay: Antagonist activity at human cloned CRF2alpha receptor expressed in HEK293 cells; assay type: functional, cell-based
T3 sequence (whole entry): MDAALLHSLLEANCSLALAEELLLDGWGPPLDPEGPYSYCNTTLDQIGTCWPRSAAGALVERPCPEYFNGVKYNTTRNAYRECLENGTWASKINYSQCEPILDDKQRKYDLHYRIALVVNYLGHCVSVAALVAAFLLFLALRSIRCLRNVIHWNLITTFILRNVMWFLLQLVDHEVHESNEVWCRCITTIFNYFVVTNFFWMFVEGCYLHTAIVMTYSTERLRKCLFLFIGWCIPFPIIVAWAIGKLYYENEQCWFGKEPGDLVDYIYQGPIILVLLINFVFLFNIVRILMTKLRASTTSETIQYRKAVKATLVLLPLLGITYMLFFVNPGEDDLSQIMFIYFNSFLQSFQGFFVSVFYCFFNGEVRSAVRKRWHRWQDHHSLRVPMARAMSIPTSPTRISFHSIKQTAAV

[4] = target: T4, Corticotropin-releasing factor receptor 2 (Homo sapiens, UniProt Q13324); assay: Binding affinity to human CRF2alpha receptor
T4 sequence (Q13324 whole entry): T3 sequence (whole entry)

[5] = target: T5, Corticotropin-releasing factor receptor 1 (Homo sapiens, UniProt P34998); assay: Binding affinity to CRF1 receptor in human IMR32 cells; assay type: cell-based, IMR-32
T5 sequence (P34998 whole entry): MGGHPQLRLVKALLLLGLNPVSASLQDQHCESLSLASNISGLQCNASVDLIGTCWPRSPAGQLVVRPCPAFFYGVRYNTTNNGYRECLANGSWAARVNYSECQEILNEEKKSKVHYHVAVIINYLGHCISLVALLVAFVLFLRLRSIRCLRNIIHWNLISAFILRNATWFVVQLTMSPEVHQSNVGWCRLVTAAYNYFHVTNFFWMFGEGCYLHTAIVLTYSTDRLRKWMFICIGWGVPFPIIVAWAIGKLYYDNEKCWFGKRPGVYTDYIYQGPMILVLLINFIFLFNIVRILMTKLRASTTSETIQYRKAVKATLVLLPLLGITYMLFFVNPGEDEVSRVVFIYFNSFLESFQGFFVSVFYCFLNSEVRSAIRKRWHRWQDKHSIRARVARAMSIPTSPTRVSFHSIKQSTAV

[6] = target: T3, Corticotropin-releasing factor receptor 2 (Homo sapiens); assay: Agonist activity at human cloned CRF2alpha receptor expressed in HEK293 cells; assay type: functional, cell-based
[7] = target: T6, Corticotropin-releasing factor receptor 1 (Rattus norvegicus, UniProt P35353); assay: Antagonist activity at CRF1 receptor in rat brain homogenates assessed as inhibition of CRF-stimulted cAMP production; assay type: functional, tissue-based
T6 sequence (P35353 whole entry): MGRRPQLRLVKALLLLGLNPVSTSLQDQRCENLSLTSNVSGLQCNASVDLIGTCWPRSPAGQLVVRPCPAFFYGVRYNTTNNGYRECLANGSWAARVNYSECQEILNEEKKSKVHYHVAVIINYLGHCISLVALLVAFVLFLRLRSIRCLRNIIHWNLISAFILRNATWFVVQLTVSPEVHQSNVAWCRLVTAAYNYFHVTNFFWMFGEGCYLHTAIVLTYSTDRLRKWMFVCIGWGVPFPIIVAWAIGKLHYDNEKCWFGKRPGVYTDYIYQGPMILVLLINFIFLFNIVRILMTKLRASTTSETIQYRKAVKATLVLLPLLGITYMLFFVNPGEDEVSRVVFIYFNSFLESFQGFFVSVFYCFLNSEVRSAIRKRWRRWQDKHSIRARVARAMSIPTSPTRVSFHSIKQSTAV
Procedure, shortened: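 Rat cortical homogenate (0.8 mg original wet weight tissue) incubated 10 min at 37 °C in 100 mM Tris-HCl pH 7.4, 10 mM MgCl2, 0.4 mM EGTA, 0.1% BSA, 1 mM IBMX, creatine phosphate/phosphocreatine kinase, 100 nM ovine-CRF; started with 1 mM ATP/[32P]ATP; [32P]cAMP separated on Dowex and alumina columns, [3H]cAMP recovery marker; n = 3.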

[8] = Binding affinity to L-type calcium channel
[9] = target: Vasopressin V1a receptor (Homo sapiens, UniProt P37288); assay: Binding affinity to vasopressin V1 receptor
Sequence of Vasopressin V1a receptor (P37288 whole entry): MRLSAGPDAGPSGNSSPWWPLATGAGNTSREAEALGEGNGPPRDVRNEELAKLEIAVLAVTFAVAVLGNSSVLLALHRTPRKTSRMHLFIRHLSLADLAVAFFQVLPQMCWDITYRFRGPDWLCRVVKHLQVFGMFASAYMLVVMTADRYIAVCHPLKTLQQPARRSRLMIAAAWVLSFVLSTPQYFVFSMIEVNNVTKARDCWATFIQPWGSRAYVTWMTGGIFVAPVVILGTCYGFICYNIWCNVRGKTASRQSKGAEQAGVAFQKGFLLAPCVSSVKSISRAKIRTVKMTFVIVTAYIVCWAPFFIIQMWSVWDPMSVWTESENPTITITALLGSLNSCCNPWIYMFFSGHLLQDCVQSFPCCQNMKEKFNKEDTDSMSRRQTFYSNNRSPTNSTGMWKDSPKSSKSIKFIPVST

[10] = Binding affinity to serotonin receptor
[11] = target: T7, Corticotropin-releasing factor receptor 1 (Rattus norvegicus) (UniProt P35353); assay: Agonist activity at CRF1 receptor in rat brain homogenates assessed as CRF-stimulted cAMP production; assay type: functional, tissue-based
T7 sequence (whole entry): T6 sequence (P35353 whole entry)

Structure (SMILES) | IC50 [1] [µM] | IC50 [2] [µM] | Activity [3] | IC50 [4] [µM] | IC50 [5] [µM] | Activity [6] | IC50 [7] [µM] | IC50 [8] [µM] | IC50 [9] [µM] | IC50 [10] [µM] | Activity [11]
CCC(CC)Nc1nc(C)nc2c(-c3cc(F)c(OC)cc3Cl)c(C)nn12 | > 1 | > 1 | inactive | > 1 | 0.0012 | inactive | 0.036 | > 1 | > 1 | > 1 | inactive
COCCN(CCOC)c1nc(C)nc2c(-c3ccc(OC)cc3C)c(C)nn12 | > 1 | > 1 | inactive | > 1 | 0.0047 | inactive | 0.066 | > 1 | > 1 | > 1 | inactive
CC[C@@H](C)Nc1nc(C)nc2c(-c3c(C)cc(OC)cc3OC)c(C)nn12 | > 1 | > 1 | inactive | > 1 | 0.0034 | inactive | 0.11 | > 1 | > 1 | > 1 | inactive
COCCN(CCOC)c1nc(C)nc2c(-c3cc(C)c(OC)cc3C)c(C)nn12 | > 1 | > 1 | inactive | > 1 | 0.0152 | inactive | 0.038 | > 1 | > 1 | > 1 | inactive
